Source: ChEMBL document CHEMBL1151838, “Isariotins E and F, spirocyclic and bicyclic hemiacetals from the entomopathogenic fungus Isaria tenuipes BCC 12625” (J Nat Prod, 2009)
pIC50: −log10 of the molar value. Values after ≈ are worked out from the molar mass of the structure shown.

How the values were obtained:
[1] = system: NCI-H187; assay: Cytotoxicity against human NCI-H187 cells by SRB assay; assay type: functional, cell-based; settings: for pIC50: Homo sapiens, NCI-H187, read-out: IC50
Method in brief: (§1)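 Colorimetric cytotoxicity assay. IC50 given as mean ± SD (n = 3), curve fits with R2 > 0.9. Ellipticine served as positive control.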

[2] = system: KB; assay: Cytotoxicity against human KB cells by SRB assay; assay type: functional, cell-based; settings: for pIC50: Homo sapiens, KB, read-out: IC50; method in brief: as §1
[3] = Cytotoxicity against human BC cells by SRB assay; assay type: functional, cell-based; settings: for pIC50: Homo sapiens, BC, read-out: IC50; method in brief: as §1
[4] = system: Vero; assay: Cytotoxicity against african green monkey Vero cells by SRB assay; assay type: cell-based, Chlorocebus sabaeus; settings: for pIC50: Chlorocebus sabaeus, Vero, read-out: IC50; method in brief: as §1
[5] = system: Candida albicans; assay: Antifungal activity against Candida albicans; assay type: functional, organism-based
Method in brief: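 Colorimetric growth-inhibition assay against Candida albicans; IC50 values reported.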

[6] = system: Mycobacterium tuberculosis; assay: Antitubercular activity against Mycobacterium tuberculosis H37Ra after 4 days by microplate alamar blue assay; assay type: functional; settings: 96 h
Method in brief: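 M. tuberculosis H37Ra tested by microplate Alamar Blue assay. MIC was taken as the lowest concentration giving ≥90% growth inhibition.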

[7] = system: Plasmodium falciparum; assay: Antiplasmodial activity after 24 hrs against Plasmodium falciparum K1 by [G-3H]hypoxanthine uptake; assay type: functional, organism-based; settings: K1, 24 h
Method in brief: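 P. falciparum K1 tested by a microculture radioisotope technique, with IC50 as the read-out.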

## CCCCCCCCC/C=C/C(=O)N[C@H]1C[C@@]2(O)C(=O)[C@@H]([C@H]1O)[C@H](OC)[C@@H]1O[C@@H]12
[1]; nci-h187
  IC50: Not Active
[2]; kb
  IC50: Not Active
[3]; bc
  IC50: Not Active
[4]; vero
  IC50: Not Active

## C[C@@H]1[C@H](O)[C@@H](C)/C=C/C=C/C=C/C=C/C=C/C=C/C=C/[C@H](O[C@@H]2O[C@H](C)[C@@H](O)[C@H](N)[C@@H]2O)C[C@@H]2O[C@](O)(C[C@@H](O)C[C@@H](O)[C@H](O)CC[C@@H](O)C[C@@H](O)CC(=O)O[C@H]1C)C[C@H](O)[C@H]2C(=O)O [AMPHOTERICIN B]
[5]
  pIC50: 7.52

## NNC(=O)c1ccncc1 [ISONIAZID]
[6]
  MIC: 0.37 µM (≈ 0.0507 µg/mL)

## C[C@H]1[C@@H](O)O[C@@H]2O[C@@]3(C)CC[C@H]4[C@H](C)CC[C@@H]1[C@@]24OO3 [ARTENIMOL]
[7]
  pIC50: 8.40

## Cc1c2ccncc2c(C)c2c1[nH]c1ccccc12 [ELLIPTECINE]
[1]
  pIC50: 5.36
[2]
  pIC50: 5.86
[3]
  pIC50: 5.92
[4]
  pIC50: 5.77

## CCCCCCCCC/C=C/C(=O)N[C@H]1C[C@@]2(O)C(=O)C=C[C@@H](Cl)[C@@H]2O[C@H]1O [ISARIOTIN F]
[6]
  MIC: 60.4 µM (≈ 25 µg/mL)
[1]
  pIC50: 5.80
[2]
  pIC50: 4.80
[3]
  pIC50: 5.62
[7]
  pIC50: 5.29
[4]
  pIC50: 5.54
[5]
  pIC50: 4.86
